Four compounds from ChEMBL document CHEMBL1157556, “Synthesis and biological screening of a combinatorial library of beta-chlorovinyl chalcones as anticancer, anti-inflammatory and antimicrobial agents” (Bioorg Med Chem, 2010) can be followed below.

In brackets after ≈: the same amount, converted by molar mass.

Data set [1] concerns Staphylococcus aureus. The data set is described as follows: Antibacterial activity against Staphylococcus aureus MTCC 96 after 24 hrs. The data set is classed as functional. The settings on record: MTCC 96, 24 h. A digest of the protocol:
(§1)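 Agar well diffusion on Mueller Hinton agar seeded with 0.1 mL of a 10⁵ cfu/mL suspension in 0.85% saline. Compounds dissolved in DMSO, final concentrations 25–250 µg/mL, 0.1 mL loaded per 6 mm well. DMSO (1%) control; tetracycline (10 µg/mL) reference. Duplicate plates incubated 24 h at 37 °C. Inhibition zone read in mm. MIC taken as lowest concentration giving complete growth inhibition.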

Data set [2] deals with THP-1. The data set is described as follows: Antiinflammatory activity in human THP1 cells assessed as inhibition of LPS-induced TNFalpha release at 10 uM after 24 hrs by ELISA. Format: functional. The settings on record: THP-1, 24 h. In short, it runs like this:
(§2)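 THP-1 cells grown in RPMI 1640 with 10% FBS, penicillin and streptomycin, then PMA-differentiated. Compounds in 0.5% DMSO preincubated 30 min at 37 °C before LPS (E. coli 0127:B8) stimulation. TNF-α and IL-6 release measured by kit per the manufacturer (BD Biosciences). Percent inhibition calculated relative to control. Dexamethasone 1 µM as reference.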
On the technique in general: In an ELISA, binding on a coated surface is turned into a signal by an enzyme label.

Data set [3] relates to PANC-1. The data set is described as follows: Anticancer activity against human PANC1 cells at 10 uM after 48 hrs by propidium iodide fluorescence assay. The data set is classed as functional. In short, it runs like this:
(§3)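 Propidium iodide DNA-fluorescence assay. Seeding 3000–7500 cells/well, 24 h recovery at 37 °C in 5% CO₂. Compounds in 0.1% DMSO added to triplicate wells at 10 µM. Flavopiridol 700 nM and gemcitabine 500 nM as reference inhibitors. Plates frozen at −80 °C for 24 h, thawed to room temperature, fluorescence read at excitation 530 nm and emission 620 nm. Percent cytotoxicity calculated.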

For a further data set, the system named is Trichoderma viride. The data set is described as follows: Antifungal activity against Trichoderma viride MTCC 167 at 100 ug/ml after 48 hrs agar diffusion method. The data set is classed as functional. The conditions noted are these: MTCC 167, 48 h, read-out: IZ. A digest of the protocol:
(§4)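 Fungal spore suspensions in sterile distilled water adjusted to 10⁶ cfu/mL; 0.1 mL spread on Sabouraud dextrose agar. Wells of 6 mm filled with 0.1 mL compound dilution in DMSO. DMSO (1%) control; nystatin (30 µg/mL) reference. Duplicate plates incubated at 28 °C for 48 h. Activity read as inhibition zone diameter in mm.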
A general note: A growth-free zone around the sample is the usual read-out of agar diffusion tests.

For a further data set, the system named is Penicillium chrysogenum. The data set can be described thus: Antifungal activity against Penicillium chrysogenum MTCC 1996 at 100 ug/ml after 48 hrs agar diffusion method. The conditions noted are these: MTCC 1996, 48 h, read-out: IZ. Format: functional. In short, it runs like this:
as §4

Another data set concerns Candida albicans. The data set is described as follows: Antifungal activity against Candida albicans MTCC 227 at 100 ug/ml after 48 hrs agar diffusion method. The settings on record: MTCC 227, 48 h, read-out: IZ. The data set is classed as functional. In short, it runs like this: as §4
Data set [4] deals with Klebsiella pneumoniae. The data set can be described thus: Antibacterial activity against Klebsiella pneumoniae NCIM 2957 at 50 ug/ml after 24 hrs agar diffusion method. Format: functional. The conditions noted are these: NCIM 2957, 24 h, read-out: IZ. In short, it runs like this: as §1
Data set [5] relates to NCI-H460. The data set can be described thus: Anticancer activity against human H460 cells at 10 uM after 48 hrs by propidium iodide fluorescence assay. The data set is classed as functional. A digest of the protocol: as §3
The test system of data set [6] is ACHN. The data set is described as follows: Anticancer activity against human ACHN cells at 10 uM after 48 hrs by propidium iodide fluorescence assay. The data set is classed as functional. In short, it runs like this:
as §3

The subject of data set [7] is Proteus vulgaris. The data set is described as follows: Antibacterial activity against Proteus vulgaris MTCC 1771 after 24 hrs. Format: functional. The conditions noted are these: MTCC 1771, 24 h. A digest of the protocol:
as §1

The test system of data set [8] is Escherichia coli. The data set can be described thus: Antibacterial activity against Escherichia coli MTCC 1650 after 24 hrs. Format: functional. The conditions noted are these: MTCC 1650, 24 h. A digest of the protocol:
as §1

The test system of data set [9] is HCT-116. The data set is described as follows: Anticancer activity against human HCT116 cells at 10 uM after 48 hrs by propidium iodide fluorescence assay. Format: functional. In short, it runs like this: as §3
Data set [10] has as its system THP-1. The data set can be described thus: Cytotoxicity against human THP1 cells assessed as CCK8 release at 10 uM after 24 hrs by ELISA. Format: cell-based. The conditions noted are these: thp-1, 24 h. In short, it runs like this: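 Same THP-1 cytokine-assay cells, with compounds in 0.5% DMSO and LPS stimulation, were scored in parallel for cytotoxicity by CCK-8.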

Data set [11] concerns Klebsiella pneumoniae. The data set is described as follows: Antibacterial activity against Klebsiella pneumoniae NCIM 2957 after 24 hrs. The data set is classed as functional. The settings on record: NCIM 2957, 24 h. A digest of the protocol:
as §1

Data set [12] deals with Bacillus subtilis. The data set can be described thus: Antibacterial activity against Bacillus subtilis MTCC 1789 after 24 hrs. The data set is classed as functional. The conditions noted are these: MTCC 1789, 24 h. In short, it runs like this:
as §1

For data set [13], the system named is Staphylococcus aureus. The data set is described as follows: Antibacterial activity against Staphylococcus aureus MTCC 96 at 50 ug/ml after 24 hrs agar diffusion method. The data set is classed as functional. The settings on record: MTCC 96, 24 h, read-out: IZ. In short, it runs like this: as §1
Data set [14] concerns THP-1. The data set can be described thus: Antiinflammatory activity in human THP1 cells assessed as inhibition of LPS-induced IL6 release at 10 uM after 24 hrs by ELISA. Format: functional. The settings on record: THP-1, 24 h. A digest of the protocol:
as §2

The subject of data set [15] is Calu-1. The data set can be described thus: Anticancer activity against human Calu1 cells at 10 uM after 48 hrs by propidium iodide fluorescence assay. Format: functional. A digest of the protocol:
as §3

Data set [16] relates to Escherichia coli. The data set can be described thus: Antibacterial activity against Escherichia coli MTCC 1650 at 50 ug/ml after 24 hrs agar diffusion method. Format: functional. The conditions noted are these: MTCC 1650, 24 h, read-out: IZ. In short, it runs like this: as §1
The next data set concerns Aspergillus niger. The data set is described as follows: Antifungal activity against Aspergillus niger MTCC 1781 at 100 ug/ml after 48 hrs agar diffusion method. Format: functional. The settings on record: MTCC 1781, 48 h, read-out: IZ. In short, it runs like this: as §4
A further data set concerns Aspergillus flavus. The data set is described as follows: Antifungal activity against Aspergillus flavus MTCC 2501 at 100 ug/ml after 48 hrs agar diffusion method. Format: functional. The conditions noted are these: MTCC 2501, 48 h, read-out: IZ. A digest of the protocol:
as §4

The test system of data set [17] is Proteus vulgaris. The data set is described as follows: Antibacterial activity against Proteus vulgaris MTCC 1771 at 50 ug/ml after 24 hrs agar diffusion method. The data set is classed as functional. The conditions noted are these: MTCC 1771, 24 h, read-out: IZ. In short, it runs like this: as §1
Data set [18] concerns Bacillus subtilis. The data set can be described thus: Antibacterial activity against Bacillus subtilis MTCC 1789 at 50 ug/ml after 24 hrs agar diffusion method. The settings on record: MTCC 1789, 24 h, read-out: IZ. The data set is classed as functional. A digest of the protocol:
as §1

Data set [19] has as its system HCT-116. The data set is described as follows: Anticancer activity against human HCT116 cells at 500 nM after 48 hrs by propidium iodide fluorescence assay. Format: functional. In short, it runs like this:
as §3

For data set [20], the system named is PANC-1. The data set is described as follows: Anticancer activity against human PANC1 cells at 500 nM after 48 hrs by propidium iodide fluorescence assay. Format: functional. A digest of the protocol:
as §3

Data set [21] relates to NCI-H460. The data set is described as follows: Anticancer activity against human H460 cells at 500 nM after 48 hrs by propidium iodide fluorescence assay. Format: functional. In short, it runs like this:
as §3

Data set [22] relates to Calu-1. The data set is described as follows: Anticancer activity against human Calu1 cells at 500 nM after 48 hrs by propidium iodide fluorescence assay. The data set is classed as functional. In short, it runs like this: as §3
In data set [23] the test system is ACHN. The data set is described as follows: Anticancer activity against human ACHN cells at 500 nM after 48 hrs by propidium iodide fluorescence assay. Format: functional. In short, it runs like this: as §3

As a reminder, the MIC is the lowest concentration found to suppress growth. As a reminder, the inhibition is the relative decrease from the control value, in per cent. In the case of `COc1ccc(C(=O)/C=C/C=C(\Cl)c2ccc(OC)cc2)cc1`, the minimal inhibitory concentration (MIC) in the data set on Staphylococcus aureus [1], against Proteus vulgaris [7], in the data set with Escherichia coli [8], against Klebsiella pneumoniae [11] and against Bacillus subtilis [12] was 50 mg/L (≈ 152 µM) throughout. Moreover, the inhibition at 10 µM in the data set on THP-1 [2] came out at 2%; with THP-1 [14], 11%. The Activity in the data set on PANC-1 [3] was 16%; with NCI-H460 [5] it was 19%; in the data set on ACHN [6], 28%; with HCT-116 [9], 16%; with THP-1 [10] it was 0%; in the data set on Calu-1 [15], 38%. Besides, the zone of inhibition at 100 µg/mL with Trichoderma viride worked out at 14 mm; with Penicillium chrysogenum, 15 mm; with Candida albicans it was 11 mm; in the data set on Aspergillus niger, 14 mm; in the data set on Aspergillus flavus, 14 mm. For the same compound, the figures for the zone of inhibition at 50 µg/mL in the data set on Klebsiella pneumoniae [4], with Staphylococcus aureus [13] and in the data set with Escherichia coli [16] were 12 mm, 12 mm and 17 mm, respectively.

For `COc1ccc(C(=O)/C=C/C=C(\Cl)c2ccc(F)cc2)cc1`, the minimum inhibitory concentration (MIC) against Staphylococcus aureus [1], in the data set with Proteus vulgaris [7], with Escherichia coli [8], against Klebsiella pneumoniae [11] and in the data set with Bacillus subtilis [12] was 50 mg/L (≈ 158 µM) throughout. The inhibition at 10 µM in the data set on THP-1 [2] was 0%; in the data set on THP-1 [14], 6%. The Activity is recorded as 1% in the data set on PANC-1 [3]; 14% in the data set on NCI-H460 [5]; 17% in the data set with ACHN [6]; 0% in the data set on HCT-116 [9]; 2% with THP-1 [10]; 0% in the data set on Calu-1 [15]. Also, the zone of inhibition at 100 µg/mL came out at 14 mm in the data set on Trichoderma viride; 15 mm in the data set with Penicillium chrysogenum; 8 mm with Candida albicans; 8 mm with Aspergillus niger; 15 mm in the data set on Aspergillus flavus. Moreover, the zone of inhibition at 50 µg/mL with Klebsiella pneumoniae [4] amounted to 15 mm; in the data set on Proteus vulgaris [17] it was 16 mm; with Staphylococcus aureus [13] it was 16 mm; in the data set with Bacillus subtilis [18], 15 mm; in the data set on Escherichia coli [16], 11 mm.

Turning to `COc1ccc(C(=O)/C=C/C=C(\Cl)c2ccc(Br)cc2)c(OC)c1`, the MIC in the data set with Staphylococcus aureus [1], against Proteus vulgaris [7], in the data set with Escherichia coli [8], in the data set on Klebsiella pneumoniae [11] and in the data set on Bacillus subtilis [12] was 50 mg/L (≈ 123 µM) in each case. The inhibition at 10 µM is 0% with THP-1 [2] and 36% with THP-1 [14]. Further, the Activity is listed as 33% in the data set with PANC-1 [3]; 16% in the data set with NCI-H460 [5]; 39% in the data set with ACHN [6]; 22% in the data set on HCT-116 [9]; 0% with THP-1 [10]; 27% in the data set on Calu-1 [15]. Also, the zone of inhibition at 100 µg/mL came out at 16 mm in the data set on Trichoderma viride; 16 mm with Penicillium chrysogenum; 12 mm in the data set on Candida albicans; 12 mm in the data set on Aspergillus niger; 18 mm with Aspergillus flavus. In addition, the zone of inhibition at 50 µg/mL with Klebsiella pneumoniae [4] turned out to be 18 mm; with Proteus vulgaris [17], 10 mm; in the data set with Staphylococcus aureus [13] it was 12 mm; with Bacillus subtilis [18], 16 mm; in the data set with Escherichia coli [16] it was 13 mm.

With `Nc1ccn([C@@H]2O[C@H](CO)[C@@H](O)C2(F)F)c(=O)n1` [GEMCITABINE], the Activity in the data set with HCT-116 [19] is given as 76%; in the data set with PANC-1 [20] it was 71%; in the data set on NCI-H460 [21] it was 68%; in the data set with Calu-1 [22], 70%; with ACHN [23], 70%.
